IC50 and Activity data for 20 compounds are collected here from ChEMBL document CHEMBL1141554, “Discovery of new MurF inhibitors via pharmacophore modeling and QSAR analysis followed by in-silico screening” (Bioorg Med Chem, 2008).

Assay [1] deals with T1, UDP-N-acetylmuramoylalanine-D-glutamyl-lysine-D-alanyl-D-alanine ligase (Streptococcus pneumoniae R6, UniProt Q8DNV6).
T1 sequence (Q8DNV6 whole entry): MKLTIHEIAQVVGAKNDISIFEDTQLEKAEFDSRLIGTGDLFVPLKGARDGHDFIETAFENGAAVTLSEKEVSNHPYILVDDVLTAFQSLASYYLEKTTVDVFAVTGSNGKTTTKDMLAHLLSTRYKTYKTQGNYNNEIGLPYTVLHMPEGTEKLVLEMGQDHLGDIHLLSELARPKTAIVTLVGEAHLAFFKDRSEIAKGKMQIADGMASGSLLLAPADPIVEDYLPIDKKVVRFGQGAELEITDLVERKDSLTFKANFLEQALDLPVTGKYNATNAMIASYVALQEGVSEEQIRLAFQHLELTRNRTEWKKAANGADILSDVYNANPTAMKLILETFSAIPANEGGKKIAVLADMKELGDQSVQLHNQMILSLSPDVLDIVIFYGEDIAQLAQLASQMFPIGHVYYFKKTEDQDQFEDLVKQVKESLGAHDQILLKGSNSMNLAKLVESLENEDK
The experiment in a line: Inhibition of Streptococcus pneumoniae MurF.

In assay [2] the target is T2, UDP-N-acetylmuramoyl-tripeptide--D-alanyl-D-alanine ligase (Pseudomonas aeruginosa) (UniProt Q9EY48).
T2 sequence (whole entry): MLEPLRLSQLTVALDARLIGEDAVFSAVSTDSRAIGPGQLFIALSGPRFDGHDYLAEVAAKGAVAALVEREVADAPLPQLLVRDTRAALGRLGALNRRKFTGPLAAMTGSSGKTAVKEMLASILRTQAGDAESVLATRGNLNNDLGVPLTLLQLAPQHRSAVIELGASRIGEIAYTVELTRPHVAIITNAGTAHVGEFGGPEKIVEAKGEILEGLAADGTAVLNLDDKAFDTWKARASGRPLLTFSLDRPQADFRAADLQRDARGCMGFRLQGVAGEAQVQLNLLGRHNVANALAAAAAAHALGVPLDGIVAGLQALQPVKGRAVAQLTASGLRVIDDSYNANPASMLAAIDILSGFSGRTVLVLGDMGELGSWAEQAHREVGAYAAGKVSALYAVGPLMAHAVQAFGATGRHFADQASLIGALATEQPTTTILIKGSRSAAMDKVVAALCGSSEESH
Briefly: Inhibition of Pseudomonas aeruginosa MurF ATPase activity assessed as residual enzyme activity at 5 mM by spectrophotometric assay relative to control.

The target of assay [3] is T3, UDP-N-acetylmuramoyl-tripeptide--D-alanyl-D-alanine ligase (Pseudomonas aeruginosa, UniProt Q9EY48).
T3 sequence (Q9EY48 whole entry): T2 sequence (whole entry)
Briefly: Inhibition of Pseudomonas aeruginosa MurF ATPase activity by spectrophotometric assay. In a few lines: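 Purified recombinant P. aeruginosa MurF was used at a high enzyme concentration. It was pre-incubated with a range of compound concentrations in pH 8.6 buffer (40 mM KCl, 500 mM NaCl, 1 mg/ml BSA, 10 mM MgCl2) before UDP-MurNAc-Ala-Glu-meso-A2pm and the other substrates were added. IC50 was derived from percent residual ATPase activity versus compound-free enzyme.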

Assay [4] concerns Escherichia coli. Briefly: Antibacterial activity against Escherichia coli. Type of assay: functional, organism-based.
The subject of assay [5] is Staphylococcus aureus. Briefly: Antibacterial activity against Staphylococcus aureus. Type of assay: functional, organism-based.
Assay [6] has as its system Pseudomonas aeruginosa. The experiment in a line: Antibacterial activity against Pseudomonas aeruginosa. The class given is functional, organism-based.
Assay [7] concerns MurF (Streptococcus pneumoniae). The experiment in a line: Inhibition of Streptococcus pneumoniae MurF.

Active and inactive are the calls of the source. No cut-off for these calls is given here.

In the case of `CCOC(=O)C1CCc2sc(NC(=O)c3cc(S(=O)(=O)N(CC)CC)ccc3Cl)c(C#N)c2C1` (stereo not given), in assay [1], half-maximal inhibition (IC50) was put at 6 µM.
On to `CSc1ncnc2c1ncn2CC(=O)[C@@]1(O)CC[C@H]2[C@@H]3CCC4=CC(=O)CC[C@]4(C)[C@H]3[C@@H](O)C[C@@]21C`, for which the Activity in assay [2] was 48%. For the same compound, the IC50 (in general, the concentration that gives 50% inhibition) in assay [3] turned out to be 4800 µM.
Turning to `CCN(CC)S(=O)(=O)c1ccc(Cl)c(C(=O)Nc2sc3c(c2C#N)CC(c2ccc(O)cc2)CC3)c1` (stereo not given), in assay [1], the IC50 is 0.054 µM.
For `COc1ccc(CCN2C(=O)c3cccc4c(Sc5ccccc5[N+](=O)[O-])ccc(c34)C2=O)cc1OC`, the Activity in assay [2] was found to be 0%. The outcome in assay [4], in assay [5] and in assay [6] was inactive. Besides, the midpoint of inhibition in assay [3], the IC50, lay at 325 µM.
Turning to `Cn1nnnc1SCC1=C(C(=O)O)N2C(=O)[C@@H](NC(=O)[C@H](OC=O)c3ccccc3)[C@H]2SC1` [CEFAMANDOLE NAFATE], in assay [2], the Activity is 84%. The compound also returned an IC50 in assay [3] of more than 5000 µM.
Regarding `C[C@]12CCC(=O)C=C1CC[C@@H]1[C@@H]2[C@@H](O)C[C@@]2(C)[C@H]1CC[C@]2(O)C(=O)COC(=O)C1C2C=CC(C2)C1C(=O)O` (stereo not given in full), the Activity in assay [2] is 42%. In assay [3], this compound had a half-inhibitory concentration (IC50) of 4300 µM.
On the same counts, the results for `O=S(=O)(O)c1ccc(/N=N/c2ccc(O)c(/N=N/c3ccc(S(=O)(=O)O)c4ccccc34)c2O)c2ccccc12` are 100% and more than 5000 µM.
As for `N#Cc1c(NC(=O)c2cc(S(=O)(=O)N3CCCCC3)ccc2Cl)sc2c1CCC2`, the concentration for half-maximal inhibition (IC50) in assay [1] came out at 2.5 µM.
`C[C@]12CCC(=O)C=C1CC[C@@H]1[C@@H]2[C@@H](O)C[C@@]2(C)[C@H]1CC[C@]2(O)C(=O)COC(=O)c1cc([N+](=O)[O-])ccc1Cl`: the Activity in assay [2] worked out at 67%. This compound also registered an IC50 in assay [3] of more than 5000 µM.
In the case of `N#Cc1c(NC(=O)c2cc(S(=O)(=O)N3CCOCC3)c(Cl)cc2Cl)sc2c1CC(c1ccc(O)cc1)CC2` (stereo not given), inhibition in assay [1] was half-maximal at 0.022 µM (IC50).
Take `N#Cc1c(NC(=O)c2cc(S(=O)(=O)N3CCOCC3)c(Cl)cc2Cl)sc2c1CC(c1ccccc1)CC2` (stereo not given): in assay [1], the midpoint of inhibition, the IC50, lay at 0.07 µM.
For `C[C@]12CCC(=O)C=C1CC[C@@H]1[C@@H]2[C@@H](O)C[C@@]2(C)[C@H]1CC[C@]2(O)C(=O)COC(=O)CCC1CCCC1` [HYDROCORTISONE CYPIONATE], the Activity in assay [2] stood at 86%. Besides, in assay [3], the IC50 was more than 5000 µM.
Compound `N#Cc1cc(CCc2ccncc2)sc1NC(=O)c1cc(S(=O)(=O)N2CCOCC2)ccc1Cl` gave an IC50 in assay [1] of 6 µM.
Regarding `O=C1C=CC(=O)C(SCCCSC2=CC(=O)C(SCCCSC3=CC(=O)C=CC3=O)=CC2=O)=C1`, the Activity in assay [2] worked out at 0%. In addition, the result in assay [4], in assay [5] and in assay [6] was inactive. Half-maximal inhibition in assay [3] (IC50) required 300 µM.
In assay [1], `N#Cc1c(NC(=O)c2cc(S(=O)(=O)N3CCOCC3)c(F)cc2Cl)sc2c1CCC2` had an IC50 of more than 6.4 µM.
`C[C@@H]1O[C@@H]1P(=O)(O)O` [FOSFOMYCIN] showed an IC50 in assay [7] of 15 µM.
For the compound `CCN(CC)S(=O)(=O)c1cc(C(=O)Nc2sc3c(c2C#N)CC(c2ccc(O)cc2)CC3)c(Cl)cc1Cl` (stereo not given), the IC50 in assay [1] was 0.067 µM.
Take `COc1ccc(NC(=O)C(=O)Cc2nc3ccc([N+](=O)[O-])cc3nc2O)c(OC)c1`: in assay [2], the Activity stood at 0%. Also, the outcome in assay [4], in assay [5] and in assay [6] was inactive. Further, in assay [3], the IC50 is 125 µM.
Take `O=S(=O)(SC(=S)NCCNC(=S)SS(=O)(=O)c1ccc(Cl)cc1)c1ccc(Cl)cc1`: the Activity in assay [2] amounted to 71%. Besides, in assay [3], the IC50 is more than 5000 µM.
On the same counts, the results for `CCOC(=O)Cn1/c(=N/N=C/c2ccc([N+](=O)[O-])o2)sc2cc(OC)ccc21` are 51% and more than 5100 µM.
